From PubChem BioAssay
Most compounds without a hit are left out; they make up all but 1.8% or so of the library.
eIF4H FP inh: human eIF4H binding inhibitors, primary screen, translation initiation inhibitor project, biochemical, uHTS, fluorescence polarization; AID 2012, 2009; inhibition, % at 35 µM; Eukaryotic translation initiation factor 4H (Homo sapiens), Q15056; 290,000 tested, 0.94% active; eIF4H fluorescence polarization binding assay;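 further: calls also rest on retests at 20 µM and on dose response follow-up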
SKN-1 inh: suppressors of acrylamide-induced Pgst-4::GFP reporter in worms, primary screen, SKN-1 inhibitor project, whole organism, uHTS, GFP/RFP fluorescence ratio, strain VP596 | 360,000 tested, 0.49% active | C. elegans VP596 Pgst-4::GFP/RFP ratio, 24 h | AID 624304, 2012 | inhibition, % at 21.8 µM;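 active means interference check ratio from 0.5 to 1.5 plus GFP to RFP signal ratio inhibition reaching or exceeding a fixed threshold, cut at about 30% in these data, passing the limit was not always enough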
MT1-MMP act inh: blockers of MT1-MMP proenzyme processing, primary screen, HT1080 RFP-PRO-GFP cells, GFP/RFP fluorescence. Matrix metalloproteinase-14 (Homo sapiens), P50281. GFP/RFP ratio fluorescence, overnight; percent of plate control window, DMSO zero. GFP/RFP ratio change, % at 20 µM. 360,000 tested, 0.061% active;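 active means GFP/RFP ratio change of at least 30% with cell ATP level not reduced by more than half and red fluorescence within 50% of control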
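Test system: HT1080 cells expressing an RFP-PRO-GFP fluorescent reporter construct / Compound dosing: single-point 20 µM compound, 1% DMSO / Schedule: cells overnight before dosing, compound overnight, 37 °C, 5% CO2 / Evaluation: GFP/RFP fluorescence ratio / Control set: DMSO and RFP-L50D-GFP cell wells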
PABP FP inh: PABP poly(A) RNA binding inhibitors, primary screen, biochemical, fluorescence polarization, uHTS; 290,000 tested, 1% active; Polyadenylate-binding protein 1 (Homo sapiens), P11940; calls only at 35 µM;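 further: calls also rest on retests at 20 µM and on dose response follow-up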
Target sequence (P11940 whole entry, looked up): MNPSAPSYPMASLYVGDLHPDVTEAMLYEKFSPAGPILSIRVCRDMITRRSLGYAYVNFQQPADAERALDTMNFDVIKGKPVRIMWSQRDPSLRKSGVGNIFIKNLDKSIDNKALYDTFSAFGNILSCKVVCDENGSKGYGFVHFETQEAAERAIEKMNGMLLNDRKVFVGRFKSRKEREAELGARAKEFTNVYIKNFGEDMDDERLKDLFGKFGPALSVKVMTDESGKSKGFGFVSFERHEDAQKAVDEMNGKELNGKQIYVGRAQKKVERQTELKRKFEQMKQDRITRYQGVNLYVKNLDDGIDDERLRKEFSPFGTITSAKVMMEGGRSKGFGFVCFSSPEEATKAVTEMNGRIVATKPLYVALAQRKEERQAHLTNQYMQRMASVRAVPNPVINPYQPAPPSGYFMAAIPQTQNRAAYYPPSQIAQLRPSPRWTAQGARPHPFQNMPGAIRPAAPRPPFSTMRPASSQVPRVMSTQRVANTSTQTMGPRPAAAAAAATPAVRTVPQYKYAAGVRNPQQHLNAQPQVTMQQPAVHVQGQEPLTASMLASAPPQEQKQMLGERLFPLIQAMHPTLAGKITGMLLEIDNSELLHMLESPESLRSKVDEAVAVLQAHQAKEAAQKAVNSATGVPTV
PABP1 MLLE inh: inhibitors of PABP1 MLLE–PAM2 peptide binding, primary screen, biochemical, fluorescence polarization, FITC-PAM2, GST-MLLE; inhibition, % at 20 µM; AID 588489, 2011; 360,000 tested, 0.36% active; Polyadenylate-binding protein 1 (Homo sapiens), P11940; in the data active means inhibition above about 35%, passing the limit was not always enough;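 further: plate controls were DMSO wells with GST-MLLE for no effect and wells lacking GST-MLLE protein for full effect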
Active calls of the source: *. Unless noted, how the calls were made is not given here.

For CCOc1cc(/C=C2/C(=O)ON=C2C)ccc1OCc1ccccc1 the results were eIF4H FP inh inconclusive and PABP FP inh active.
Screening COc1ccc(CNC(=O)C(c2ccco2)N(C(=O)Cc2cccs2)c2cccnc2)cc1 (stereo unspecified) returned eIF4H FP inh 76.8*, SKN-1 inh 3.7, MT1-MMP act inh -3.8, PABP FP inh inactive and PABP1 MLLE inh 6.4.
Screening CCOC(=O)C1CCCN(C(=O)c2ccc(-c3ccc([N+](=O)[O-])cc3)o2)C1 (stereo unspecified) returned SKN-1 inh 15.2, MT1-MMP act inh -2.0 and PABP1 MLLE inh 40.8*.
`Cc1ccccc1-c1nnc2s/c(=C\c3ccc(N(C)C)cc3)c(=O)n12` gave eIF4H FP inh 82.4* and PABP FP inh active.
For CCOc1ccc2nc(N=NC3=C(O)CC(C)(C)CC3=O)sc2c1 the results were eIF4H FP inh -0.7, SKN-1 inh 35.3*, MT1-MMP act inh 11.4, PABP FP inh inactive and PABP1 MLLE inh -8.8.
For CCNC(=O)N(C)c1c(CC)nc2ccc(C(=O)N3CCN(C(C)=O)CC3)cn12 the results were SKN-1 inh 13.1, MT1-MMP act inh 3.6 and PABP1 MLLE inh -0.5.
Screening COCCN(CCOC)Cc1c(O)ccc2c1O/C(=C\c1ccco1)C2=O returned eIF4H FP inh 91.0*, SKN-1 inh 8.0, MT1-MMP act inh -82.6, PABP FP inh active and PABP1 MLLE inh 70.5.
Screening COC(=O)C1=C(C)NC(=O)/C1=C\c1cc(C)n(-c2ccccc2F)c1C returned eIF4H FP inh 11.3, SKN-1 inh 4.2, MT1-MMP act inh -20.0, PABP FP inh inactive and PABP1 MLLE inh 12.8.
C=CCn1c(N)c(C(=O)Nc2cccc(C)c2)c2nc3ccccc3nc21 was read as eIF4H FP inh 20.4, SKN-1 inh 2.1, MT1-MMP act inh -7.1, PABP FP inh inactive and PABP1 MLLE inh 16.4.
For Cc1ccc2nc(NC(=O)c3ccco3)sc2c1 the results were eIF4H FP inh -11.7, SKN-1 inh 44.7*, MT1-MMP act inh 9.8, PABP FP inh inactive and PABP1 MLLE inh 13.8.
`CN(C)c1ccc(CNC(=O)/C=C/[C@H]2O[C@@H](n3ccc(=O)[nH]c3=O)[C@H](O)[C@@H]2O)cc1` gave SKN-1 inh 20.4, MT1-MMP act inh 2.4 and PABP1 MLLE inh -13.2.
Screening Cc1nc(Oc2ccccc2)c2oc3ccccc3c2n1 returned eIF4H FP inh -2.9, SKN-1 inh 38.0*, MT1-MMP act inh 0.6, PABP FP inh inactive and PABP1 MLLE inh 0.6.
Screening COc1ccc(CN2CCNC(=O)C2CC(=O)NCCc2nc(C)c(C)s2)cc1C (stereo unspecified) returned eIF4H FP inh 7.5, SKN-1 inh 21.0, MT1-MMP act inh -1.1, PABP FP inh inactive and PABP1 MLLE inh 30.2.
`C[C@@H]1CN([C@@H](C)CO)C(=O)c2cc(NC(=O)C3CCCCC3)ccc2O[C@@H](C)CCCCO[C@@H]1CN(C)Cc1ccncc1` gave SKN-1 inh -11.2, MT1-MMP act inh 4.8 and PABP1 MLLE inh -8.5.
O=C1CSC(=S)N1N=Cc1ccccc1O was read as SKN-1 inh 13.6, MT1-MMP act inh 9.7 and PABP1 MLLE inh 20.2.
Screening N#CC1(C#N)COC23CCCCC2C1(C#N)C(=N)O3 (stereo unspecified) returned eIF4H FP inh 50.8, SKN-1 inh 28.6, MT1-MMP act inh -27.9, PABP FP inh active and PABP1 MLLE inh 39.4.
Screening N#CC(c1nc2ccccc2nc1N1CCCC1)S(=O)(=O)c1ccccc1 (stereo unspecified) returned eIF4H FP inh inconclusive, SKN-1 inh 0.9, MT1-MMP act inh -38.2, PABP FP inh inconclusive and PABP1 MLLE inh 23.0.
Screening CC(C)CNC(=S)N1CCC(NC(=O)c2ccco2)CC1 returned eIF4H FP inh -7.8, SKN-1 inh 0.9, MT1-MMP act inh -1.1, PABP FP inh inactive and PABP1 MLLE inh -106.2.
`C1CC2CN(c3nc4nonc4nc3N3CCSCC3)CCN2C1` (stereo unspecified) gave eIF4H FP inh 59.9, SKN-1 inh 7.1, MT1-MMP act inh -23.1, PABP FP inh inactive and PABP1 MLLE inh 51.6*.
For Cc1cc(C)n(CCC(=O)N2CCN(S(=O)(=O)c3ccccc3)CC2)n1 the results were eIF4H FP inh -18.7, SKN-1 inh 5.3, MT1-MMP act inh 2.8, PABP FP inh inactive and PABP1 MLLE inh -9.9.
Screening O=C(c1coc(=O)c(Br)c1)N1CCC(C(O)(c2ccccc2)c2ccccc2)CC1 returned eIF4H FP inh 6.3, SKN-1 inh -14.9, MT1-MMP act inh -14.7, PABP FP inh inactive and PABP1 MLLE inh -22.3.
`CCOc1ccc(-c2csc(NNC3=NCCCCC3)n2)cc1` gave eIF4H FP inh 15.0, SKN-1 inh 3.6, MT1-MMP act inh 5.0, PABP FP inh inactive and PABP1 MLLE inh 37.1*.
Screening COc1ccc(Nc2nc(C(=O)NCCCN3CCOCC3)cs2)cc1 returned eIF4H FP inh -6.2, SKN-1 inh 33.3*, MT1-MMP act inh -13.5, PABP FP inh inactive and PABP1 MLLE inh 7.0.
For CCCOc1cc(C)c(S(=O)(=O)NCc2cccs2)cc1C the results were SKN-1 inh 43.9*, MT1-MMP act inh 1.6 and PABP1 MLLE inh -1.6.
`CCc1nnc(NC(=S)Nc2ccccc2)s1` gave eIF4H FP inh 0.8, SKN-1 inh 19.3, MT1-MMP act inh 5.8, PABP FP inh inactive and PABP1 MLLE inh 35.3.
`COC(=O)c1cc(NC(=O)CC2SC(=Nc3ccccc3)N(CCc3c[nH]c4ccccc34)C2=O)cc(C(=O)OC)c1` (stereo unspecified) gave eIF4H FP inh -6.6, SKN-1 inh 35.6*, MT1-MMP act inh -10.2, PABP FP inh inactive and PABP1 MLLE inh -2.9.
Cc1ccc(-c2nc(-c3ccncc3)no2)cc1 was read as eIF4H FP inh -8.9, SKN-1 inh 42.5*, MT1-MMP act inh 2.0, PABP FP inh inactive and PABP1 MLLE inh 11.1.
For CNc1ccccc1C(C)(C)c1cc(C)[nH]n1 the results were eIF4H FP inh -0.2, SKN-1 inh -0.3, MT1-MMP act inh 7.0, PABP FP inh inactive and PABP1 MLLE inh 12.8.
COc1ccccc1CCNC(=O)c1cccc(S(=O)(=O)N2CCc3ccccc3C2)c1 was read as SKN-1 inh -4.6, MT1-MMP act inh -7.5 and PABP1 MLLE inh 4.1.
Screening COc1cc(C(CC(=O)N2CCCC2)c2c(OC)cc(OC)c3c(-c4ccccc4)cc(=O)oc23)cc(OC)c1OC (stereo unspecified) returned eIF4H FP inh 78.2*, SKN-1 inh -2.2, MT1-MMP act inh -8.0, PABP FP inh active and PABP1 MLLE inh -3.3.
